Yeast fitness data for 167 variants are collected here from the RNAGym collection of RNA variant scans (doi:10.1126/science.aae0568).

This sample holds only a part of the variants without activity. Where only a bound is given, the exact number is not on record here.

The labels stand for the following.
B1: tRNA (parent)
chain: GUUCCGUUGGCGUAAUGGUAACGCGUCUCCCUCCUAAGGAGAAGACUGCGGGUUCGAGUCCCGUACGGAACG

The data set covers variants of B1. In words: yeast fitness relative to wild type (ratio to wild type); higher = fitter; tRNA-Arg(CCU), competitive growth, 37 C, YPD. In short, it runs like this: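 Start and end populations of a pooled competition were compared by 100-nucleotide paired-end sequencing of gene amplicons. The Saccharomyces cerevisiae strains carried tRNA-Arg(CCU) gene variants at the native genomic locus, synthesised with a 3% per-site mutation rate at 69 sites, and competed in YPD at 37°C for 24 hours in six parallel replicates. Darwinian fitness relative to wild type was based on the change in genotype frequencies. Genotypes required ≥ 100 starting reads, and estimates < 0.5 were set to 0.5.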
As to C4A A20U G23A C66U, the yeast fitness is ≤ 0.5. For the variant C4A A14G, the yeast fitness is 0.72. In the case of C4A A14U, the yeast fitness was 0.698. As to C4A C24G G63A C66A, the yeast fitness is ≤ 0.5. To C4A C5A C29U G51C belongs ≤ 0.5; to C4A C5U A57U U59C, ≤ 0.5; to C4A A57C C62U, ≤ 0.5.

Regarding C4A C29U C55U G63A, the yeast fitness was ≤ 0.5. In the case of C4A C24U G58A C62U, the yeast fitness came to 0.587. Take C4A C5U C27U A37G: the yeast fitness was ≤ 0.5. As for C4A C30A A40G, the yeast fitness is 0.74. Consider C4A C5G C27U U53A A69U, for which the yeast fitness was ≤ 0.5. C4A A65G A69U: the yeast fitness was 0.617. On to C4A C5A A42U A57C C61U A65U, for which the yeast fitness is ≤ 0.5. C4A A20G G44C A45G C61U: the yeast fitness was ≤ 0.5. With C4A A20U C66U the figure was ≤ 0.5.

As for C4A C29G C34G C49U, the yeast fitness is 0.557. To C4A C5A A20U A69C belongs 0.551. For the variant C4A A40U A43U A70U, the yeast fitness is ≤ 0.5.

In the case of C4A C5G A20G U54A C62U, the yeast fitness was ≤ 0.5.

In the case of C4A C22G A40C G67A, the yeast fitness amounted to 0.61. On to C4A A43U C62U, for which the yeast fitness came out at 0.791.

C4A A20G A37U C61A: the yeast fitness was ≤ 0.5. On to C4A C24U A36U G39C C46G C55A C66G, for which the yeast fitness was ≤ 0.5.

Regarding C4A C5A A15G U19C, the yeast fitness is ≤ 0.5.

In the case of C4A C5U C24G A45U C66U, the yeast fitness was ≤ 0.5.

As for C4A A21C G39C C49G, the yeast fitness was determined as 0.511. For the variant C4A A15C U28C C34G, the yeast fitness was ≤ 0.5.

With C4A C24G, the yeast fitness was 0.714. As to C4A C24U, the yeast fitness was 0.733.

With C4A C5G U19A C46U A69U, the yeast fitness is 0.574. In the case of C4A C11U C29G U32A G52A, the yeast fitness was 0.596. With C4A C27G C29G G68U the figure was ≤ 0.5; with C4A C22U C30A, 0.504; with C4A C5G C30A, ≤ 0.5. In the case of C4A A20U, the yeast fitness is 0.707. For C4A A36C C49U A57G, the yeast fitness is ≤ 0.5. As to C4A A20G G44C A45G, the yeast fitness came out at 0.506.

As to C4A C22A C33A G39C, the yeast fitness was ≤ 0.5. With C4A A21C U54A, the yeast fitness was ≤ 0.5. Regarding C4A C22G C27U, the yeast fitness worked out at 0.522. To C4A C5A A20U C31U C49U belongs ≤ 0.5; to C4A C5U C22U C34A C49U C62U, ≤ 0.5. With C4A C27U C66U the figure was 0.66. To C4A A15G belongs 0.844. As to C4A A14G A20U C49A, the yeast fitness is 0.87. Regarding C4A C27U A40U G52C C60G, the yeast fitness was ≤ 0.5. With C4A C30G C31U C55A C61G G67A, the yeast fitness was ≤ 0.5. Regarding C4A C5U G58C U64A, the yeast fitness came out at 0.572. With C4A A20U G44C C60A, the yeast fitness is ≤ 0.5. With C4A C11U the figure was 0.781. Regarding C4A A40C G41C, the yeast fitness was ≤ 0.5. With C4A A70C the figure was 0.993; with C4A C24G C61A C66U, ≤ 0.5; with C4A C29U G67A, ≤ 0.5. Take C4A A15C C27G C62G: the yeast fitness is ≤ 0.5.

On to C4A C5A U28G C31G U47C A57U A70G, for which the yeast fitness is ≤ 0.5. Take C4A A20C C34A G39C A43U: the yeast fitness was found to be 0.512. As to C4A A15C C55U, the yeast fitness was found to be 0.58. For C4A A20U C34G C55G C60A, the yeast fitness is ≤ 0.5. For the variant C4A C5G A36U G63A, the yeast fitness was ≤ 0.5. Regarding C4A A15G G17A U32C C62A A69U, the yeast fitness is ≤ 0.5. With C4A A20U U28A C31U A65U, the yeast fitness is ≤ 0.5.

As for C4A A15G C33G C60A, the yeast fitness was ≤ 0.5. With C4A C24U A65C, the yeast fitness turned out to be 0.65. To C4A A21U G52A belongs ≤ 0.5; to C4A C5A C66A A69C, ≤ 0.5.

On to C4A C27U A37G, for which the yeast fitness came out at 0.566. C4A C27A G38A: the yeast fitness stood at 0.513.

Consider C4A C5A C22A U28G C33G A57G C62A, for which the yeast fitness was ≤ 0.5.

For C4A A37U G50C, the yeast fitness was ≤ 0.5. For the variant C4A A20U A43U, the yeast fitness was ≤ 0.5.

C4A A36G G44U G51C A65U: the yeast fitness is ≤ 0.5.

C4A A14U C27U U28A: the yeast fitness came to 0.859. Turning to C4A A36G G58C, the yeast fitness turned out to be 0.565. As for C4A A14G C24U U32G A42U A43G C66U, the yeast fitness was ≤ 0.5.

Turning to C4A A21G C60U, the yeast fitness amounted to 0.544. As for C4A C24A A42G, the yeast fitness turned out to be 0.603. As for C4A A20U U32C A43U, the yeast fitness is ≤ 0.5. To C4A A20G C34G C66U belongs ≤ 0.5; to C4A C29U C30G C49U, ≤ 0.5. As to C4A C5U G17A, the yeast fitness was ≤ 0.5.

Regarding C4A C11A U47G, the yeast fitness is ≤ 0.5. Turning to C4A A14C U26C A36G A65U, the yeast fitness was ≤ 0.5. Turning to C4A C24G U28A U35C C49U, the yeast fitness stood at 0.542. To C4A C29G A40U belongs ≤ 0.5. Turning to C4A C29G C33G A43U, the yeast fitness was ≤ 0.5.

On to C4A C24G A69U, for which the yeast fitness is ≤ 0.5.

Regarding C4A A20G G48A A69C, the yeast fitness is ≤ 0.5. On to C4A C5A C34A C46U A65C, for which the yeast fitness was ≤ 0.5.

With C4A A14G A36C U59A, the yeast fitness worked out at 0.686. For the variant C4A A42U G68C, the yeast fitness is ≤ 0.5. Take C4A C24G G44C C62G: the yeast fitness was ≤ 0.5. To C4A C22G C33U A40U U59A belongs ≤ 0.5; to C4A A20C G50C A65C, ≤ 0.5. Regarding C4A C5U C22U C49U, the yeast fitness was ≤ 0.5. With C4A C22U C60U G67C, the yeast fitness came out at 0.519. In the case of C4A A14U C29U G68A, the yeast fitness is ≤ 0.5. Turning to C4A A15C A43G, the yeast fitness is ≤ 0.5. Regarding C4A A14U C30A G67C, the yeast fitness was ≤ 0.5. For C4A C11U C30U G39C C55G, the yeast fitness is ≤ 0.5. For C4A A15C A70U, the yeast fitness was ≤ 0.5.

Turning to C4A C11U C22A G23C A40G, the yeast fitness was ≤ 0.5. On to C4A A14G G63A, for which the yeast fitness is ≤ 0.5. To C4A C11G G51C belongs ≤ 0.5. With C4A A42U the figure was 0.716; with C4A A21G G51A A69G, ≤ 0.5; with C4A A36G, 0.87. As for C4A A20U C30U, the yeast fitness was ≤ 0.5. With C4A C5A C11U A20U A69C, the yeast fitness was ≤ 0.5. As to C4A C24A G52C A57C U59A, the yeast fitness amounted to 0.57. With C4A C29G C34G, the yeast fitness came to 0.782. With C4A C5A C30A C31U C33A A45U the figure was ≤ 0.5; with C4A A21G C27U, 0.686; with C4A C30G A40U A45U G48A, ≤ 0.5. With C4A C11G U19G the figure was ≤ 0.5; with C4A C30G C49U, 0.566; with C4A C30G C49G, ≤ 0.5.

As to C4A C5U G17A C30U G68C, the yeast fitness is ≤ 0.5. With C4A A57U the figure was 0.714; with C4A C27U C61U, 0.62. In the case of C4A C5G A20C A40U A65C, the yeast fitness is ≤ 0.5. Take C4A A21C C22U: the yeast fitness was 0.651. With C4A C30A A37C the figure was ≤ 0.5; with C4A C27G C34G A37U U64A, ≤ 0.5.

For C4A A14U C34G G56C, the yeast fitness was ≤ 0.5. Consider C4A C5G U8A C30A G67C, for which the yeast fitness is ≤ 0.5. Turning to C4A C27U G39C, the yeast fitness is 0.632. To C4A C5U C24G belongs ≤ 0.5; to C4A C30G A45C C61G, ≤ 0.5; to C4A A20U C29G C49G G63C, ≤ 0.5. C4A A14U C31U A40U G41C A45C A69C: the yeast fitness turned out to be 0.599.

C4A C11A U13C: the yeast fitness worked out at 0.605. Turning to C4A A14U A20C U28G A70U, the yeast fitness was ≤ 0.5. With C4A C5U U19A C66A, the yeast fitness was ≤ 0.5.

With C4A A21G C33U G51C, the yeast fitness was ≤ 0.5.

As to C4A C5U U19A A42G, the yeast fitness was ≤ 0.5. As for C4A A45U C62U G68A, the yeast fitness came out at 0.562. C4A C22G C29U: the yeast fitness is 0.556. Turning to C4A C5A G41C G56A C62U A65C, the yeast fitness is ≤ 0.5. On to C4A C5G C66U A70G, for which the yeast fitness is ≤ 0.5.

For C4A C24G A37G G50C, the yeast fitness was ≤ 0.5. With C4A C5U C34U the figure was ≤ 0.5; with C4A C22A A69U, 0.528; with C4A A45C, 0.754. In the case of C4A C24G G25C A45G C60A, the yeast fitness was ≤ 0.5. C4A C24U C29U: the yeast fitness is ≤ 0.5. With C4A A20G U28G G68C A70C the figure was ≤ 0.5; with C4A C11U A37C, 0.537; with C4A A45C U47A, 0.708.

For C4A C24G G44C G68U, the yeast fitness stood at 0.562. Regarding C4A C24G C33G G63C, the yeast fitness is ≤ 0.5. With C4A C27U C60G the figure was ≤ 0.5. For the variant C4A C5U C24G A45U, the yeast fitness worked out at 0.649. C4A C5A: the yeast fitness was 0.752. To C4A C5U belongs 0.837; to C4A A40G A65G, 0.533. To C4A C5U C11G C30A belongs ≤ 0.5; to C4A A45C U47A A70G, ≤ 0.5.

On to C4A A21C A70C, for which the yeast fitness is ≤ 0.5.

As for C4A A40C C49G C60G, the yeast fitness is ≤ 0.5. On to C4A C5U U8C U64A, for which the yeast fitness is ≤ 0.5. As for C4A A14G C30G A45G, the yeast fitness amounted to 0.758. In the case of C4A A21G C49G G63C, the yeast fitness was 0.538. For the variant C4A A43U, the yeast fitness came out at 0.841. For C4A C11U C29G C34A G39C, the yeast fitness is ≤ 0.5. As for C4A A15G G17A C30G G48A U53C C62U, the yeast fitness is ≤ 0.5.
